Results taken from the EternaBench riboswitch data.

System: MS2 coat protein
Test: apparent Kd, MS2 coat protein; higher = weaker binding; RNA-MaP array; FMN 200 µM where present
Summary of the method: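 SNAP-549-labelled MS2 coat protein, doubled from 0.7 or 1.5 nM to 3 µM, was titrated over designs transcribed by stalled E. coli RNA polymerase on Illumina sequencing-chip clusters. Titrations were run without and then with constant ligand in 100 mM Tris-HCl pH 7.5, 80 mM KCl, 4 mM MgCl2, BSA, DTT, yeast tRNA and Tween-20. The apparent Kd is the median of filtered per-cluster fits to green signal normalised to red-channel RNA signal and control-cluster median Fmax.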

[1] = designed as: OFF switch for flavin mononucleotide, no ligand
[2] = ligand present: flavin mononucleotide, designed as: OFF switch for flavin mononucleotide
[3] = designed as: ON switch for flavin mononucleotide, no ligand
[4] = ligand present: flavin mononucleotide, designed as: ON switch for flavin mononucleotide

AAGUCGUGAGGAUAUACAUGCAUAUACAUUUAUGUAAAACUACAUGAGGAUCACCCAUGUAGAAGGCACGAAUA
apparent Kd [1]: 17.6 nM | apparent Kd [2]: 16.1 nM

AUCAGCACGUGAGGAUAUGCGUUACUGCGAAAGCAGUACGGUAAGAUCACAUGAGGAUCACCCAUGUAGAAGGCACGAGCUGAU
apparent Kd [1]: 16.6 nM | apparent Kd [2]: 36.9 nM

UCAGGUGGAGGAUAUACAGCUCGAUCCUGUAAUAAAACGGCACAUGAGGAUCACCCAUGUAGAAGGCCACAAUA
apparent Kd [1]: 25.7 nM | apparent Kd [2]: 126 nM

UCUUUACUGGUCAGGAUAUACAUUCGCUACUCCUUGUAGAAGGGACAUGAGGAUCACCCAUGUACUUUACAUUC
apparent Kd [1]: 18.5 nM | apparent Kd [2]: 19.5 nM

GGUCGCAAGUAAGGAUAUGCAUAUGAAACAUAUGCAGAAGGUACAUGAGGAUCACCCAUGUUAAUGCAAAGCGAAUAAGCGACC
apparent Kd [1]: 15.5 nM | apparent Kd [2]: 19.6 nM

GCAGACGUAGUGAGGAUAUGCUCUACCUCGGUAGAGCAGAAGGCACAUGAGGAUCACCCAUGUGGUUCUUCUGC
apparent Kd [1]: 28.2 nM | apparent Kd [2]: 339 nM

AAAUUGACGGGACAUGAGGAUCACCCAUGUGCUAGCCGGACCAGAAGGGCAGCCGGCACGUGGUUGCAGGAUAUGGCCGUCGCA
apparent Kd [3]: 154 nM | apparent Kd [4]: 151 nM

GGAAAACAUGAGGAUCACCCAUGUGAGGAUAUCGAUGUCCAGGGCCUGCUGCGGGACUCGAGAAGGCAGUGGGA
apparent Kd [1]: 41.2 nM | apparent Kd [2]: 21.7 nM

GCGCAAACGCCAAAAGGCGAAACAACAUGAGGAUCACCCAUGUAGGAUAUCGAUUGCUUUGCAGUCGAGAAGGACAUAAUGCGC
apparent Kd [1]: 17.1 nM | apparent Kd [2]: 16.1 nM

CUUCGACAUGAGGAUCACCCAUGUCAGGAUAUUGUGUAUCGGGUUUUUUACGGAAAGGCGAGAAGGGAUGUGUG
apparent Kd [1]: 27.6 nM | apparent Kd [2]: 22.3 nM

GGAACUCAUGUAGGAUAUGCAUGGCGAAGCUACGCAGAAGGACAUGAGGAUCACCCAUGUUCUAGCGUCUGAGUACAGAUGCAA
apparent Kd [1]: 126 nM | apparent Kd [2]: 178 nM

GGCCUGUUAGGAUAUUAGUAGUAGUCAGAAUAGACUAUUACUGAGAAGGAACAUGAGGAUCACCCAUGUUGGCC
apparent Kd [1]: 16.5 nM | apparent Kd [2]: 19.3 nM

AUGCAACAUGAGGAUCACCCAUGUGAGGAUAUCGUAUACUACUGUUGCAAUACUUAGACGAGAAGGCACACCGU
apparent Kd [1]: 166 nM | apparent Kd [2]: 174 nM

CAAUUUAUUACAGGAUAUACAAUACAAUGAUUAGUAGAAGGGUAUAAUACAUGAGGAUCACCCAUGUCAUGUGUCAUAAUAACC
apparent Kd [1]: 35.8 nM | apparent Kd [2]: 23.9 nM

UUGAGGUGCAAGAAGGAUCACAUGAGGAUCACCCAUGUGAUAUAAAGUCUCGAGAUUUUAUAUCGAUAGGAUAUUGCACCGAAC
apparent Kd [3]: 19.9 nM | apparent Kd [4]: 13.8 nM

ACAUGCAUAGCGAUAUGAUCGAGAGAUCAUGUCGCUAAAGUUAGAAGGACAUGAGGAUCACCCAUGUAGGAUAUGGGUGCAUGA
apparent Kd [3]: 641 nM | apparent Kd [4]: 48.7 nM

CCGAAUAUGCAGGAUAUCGUAUCGGAAACGAUACGAGAAGGGUAAACAUGAGGAUCACCCAUGUUCCUUAACGG
apparent Kd [1]: 20.6 nM | apparent Kd [2]: 22.2 nM

GUAGCAUACCGAGGAUAUUCUUACCGGAAACGGACAUGAGGAUCACCCAUGUGGCGAAAGCCUUUGGAGAAGGCGGAAUGCUAC
apparent Kd [3]: 12.4 nM | apparent Kd [4]: 12.4 nM

AGUUAAUAUCGAGGAUAUCUCAUGAAUACAUGAGGAUCACCCAUGUGAAUGGGAGAAGGCGAUAUUAACAGCAUGUUACAUGCA
apparent Kd [3]: 12.6 nM | apparent Kd [4]: 6.52 nM

CGGGCAUAUCGAGGAUAUAAGUCUAGGACAUGAGGAUCACCCAUGUAUGUCUUAGAAGGCGAUAUGCCCAGCCUGUUACAGGCA
apparent Kd [3]: 30 nM | apparent Kd [4]: 6.01 nM

CCGCUGUUAGGAUAUCUGAAGCUUCAAUGGAAGUCUUCAUUGGAGAAGGGACAUGAGGAUCACCCAUGUAGGGA
apparent Kd [1]: 192 nM | apparent Kd [2]: 253 nM

GCUGACGAUGUAGGAUAUCUCGACGAUAAGUCGAGAGAAGGACAUGAGGAUCACCCAUGUACUCCAACGUCAGCGAGGAAACUC
apparent Kd [1]: 18.2 nM | apparent Kd [2]: 18.5 nM

CGAUGUUAUGUCAGGAUAUGCAUUGCGAAAGCGAUGCAGAAGGGACAUGAGGAUCACCCAUGUCCUAACCAUCG
apparent Kd [1]: 12.3 nM | apparent Kd [2]: 18.8 nM

CGAACUAAGUAGAAGGCUGUCUUAAAAUAGGACAGAGGAUAUACAUGAGGAUCACCCAUGUACUCCUUUAAUAAGUUCGAAAUA
apparent Kd [1]: 5.22 nM | apparent Kd [2]: 6.13 nM

GCAUCCAAUGUGAGGAUAUACCUCUGGAUACAUAGGUAGAAGGCACAUGAGGAUCACCCAUGUCCUAAGGAUGC
apparent Kd [1]: 130 nM | apparent Kd [2]: 149 nM

UUGGACGUCGUAGGAUAUGUAGAAUAUUCCUACAUGAGGAUCACCCAUGUUGACAUGGAAGAAGGACAGAAGGACGAUGUCCAU
apparent Kd [3]: 6.97 nM | apparent Kd [4]: 5.37 nM

AUCAUCCUAGGAUAUACAUGGAUAUACAUUCAUGUGGACCUACAUGAGGAUCACCCAUGUAGAAGGAGGAUGAU
apparent Kd [1]: 33.4 nM | apparent Kd [2]: 88.8 nM

CAUGUCCUCACAGGAUAUGCACCACUUUGUGGUGCAGAAGGGUGAAUACAUGAGGAUCACCCAUGUGGACAUGAUAUAUUUAAU
apparent Kd [3]: 1140 nM | apparent Kd [4]: 72.2 nM

AAAAAACAUGAGGAUCACCCAUGUGAGGAUAUCACUAGUCAGUCCUCAGAGUGAGUACUGAGAAGGCACAUAAA
apparent Kd [1]: 86.9 nM | apparent Kd [2]: 54.3 nM

AUAAAUGAUGAGGAUAUCACUAGCGAUAGCUAGUGAGAAGGCAUCACAUGAGGAUCACCCAUGUGCUCCAAUAA
apparent Kd [1]: 115 nM | apparent Kd [2]: 486 nM

UAAAUUUUAUGAUAUUAUGACAUUAGAAGGCUAUACAUGUUGAUACAUGAGGAUCACCCAUGUAUAGAGGAUAUAGACAAUUAU
apparent Kd [1]: 44.1 nM | apparent Kd [2]: 100 nM

GAAAACGCAGAGGAUAUUUCAGAUCAAAGCUGCAAAGAAGGCUGCACAUGAGGAUCACCCAUGUGGUCUUUAAA
apparent Kd [1]: 19.3 nM | apparent Kd [2]: 202 nM

AGAGAGAGCACAGGAUAUCCGCGCACAUGUAGCGGAGAAGGGUGACCUUUUUGCACAUGAGGAUCACCCAUGUCCAGCACCACA
apparent Kd [3]: 39.7 nM | apparent Kd [4]: 21.7 nM

UUUUAACAUGAGGAUCACCCAUGUGAGGAUAUCGAAAUUUAUAUUAAUAUUUUUAUUACGAGAAGGCACAUUUU
apparent Kd [1]: 73.5 nM | apparent Kd [2]: 69.8 nM

UAAAAGACUAGUAUGGUAACGAUCACAUGAGGAUCACCCAUGUAGGAUAUGAGCAGAAAAUCUGCUCAGAAGGACAUGCUAGUC
apparent Kd [1]: 5.8 nM | apparent Kd [2]: 9.08 nM

GCCAUCGCAUGAGGAUAUGGCACCGAAACGGUGCCAGAAGGCAUGUCAAUAGACAUGAGGAUCACCCAUGUAUUAUCGAUGGCA
apparent Kd [3]: 274 nM | apparent Kd [4]: 29.1 nM

GCGAAUCAGUGAGGAUAUACAUAAUUUAUACCUGUAGAAGGCACAAACCUCAAGACAUGAGGAUCACCCAUGUGACAUAUCGCU
apparent Kd [1]: 43.3 nM | apparent Kd [2]: 66.8 nM

AACAGUACAGGAUAUACAUGAGGAUCACCCAUGUGAAGAAUAAGUGGCGUACCACAAAGUAGAAGGGUACUGGA
apparent Kd [1]: 29.3 nM | apparent Kd [2]: 120 nM

UACAUGAGGAUCACCCAUGUUUUGUCGUGUAUGGUAUUUAUCUAGGAUAUCAUUUUAUUUAGUUAUGAGAAGGAGAAUAUUAAU
apparent Kd [1]: 28.9 nM | apparent Kd [2]: 34.4 nM

UUGUACAUAGGAUAUAGUUGUUUGUACAUGAGGAUCACCCAUGUUAUGUAUGUUUUGCUUCUAGAAGGAUGUUGUU
apparent Kd [1]: 33.2 nM | apparent Kd [2]: 24.4 nM

GGGUACAUCGGAGGAUAUCAUGUAAAUACAUGAGGAUCACCCAUGUCGAUGGAGACAUCGGAGAUUGAGAAGGCCGAUGUACUG
apparent Kd [3]: 169 nM | apparent Kd [4]: 8.5 nM

UUACUAUUGCAGAAGGCUAAAUAAUAUAUAAAUGGAGGAUAUGCAACAUGAGGAUCACCCAUGUUUCACCCAUAUGAGGAUCAC
apparent Kd [1]: 7.7 nM | apparent Kd [2]: 9.14 nM

AUUAUAUUAGGAUAUUCGCUGUGGUACAUGAGGAUCACCCAUGUAUCUGCUUGUAUCAACGAAGAAGGAAUGUGUA
apparent Kd [1]: 15.5 nM | apparent Kd [2]: 16.8 nM

GUCAUGUCAGGAUAUUUUGGUCAACUCAUCGGUCGACCCUAAGAGAAGGGACAUGAGGAUCACCCAUGUUCGCA
apparent Kd [1]: 26.8 nM | apparent Kd [2]: 77.8 nM

AGUAACAGAGGAUAUACUGUUUUAUGUGUUUAUUAUUUUGAACAUGAGGAUCACCCAUGUAGAAGGCUGAAUAA
apparent Kd [2]: 21.9 nM

AUUAUGCAGCAGGAUAUCGAUCCGCAGUAUGAUCGAGAAGGGCUGACAUGAGGAUCACCCAUGUGCGUCCUAGG
apparent Kd [1]: 43.6 nM | apparent Kd [2]: 155 nM

UGAUAACAUGUAGGAUAUCCAGCAUUGACCAUCGGAGAAGGACAUGAGGAUCACCCAUGUACCGAUACAAUGGAAUAAGGGAAU
apparent Kd [1]: 15.5 nM | apparent Kd [2]: 17.9 nM

ACUGCCACAGGAUAUACGAAACUCUUGGGUUCCGCCGUGUGACAUGAGGAUCACCCAUGUAGAAGGGUGGCUUA
apparent Kd [1]: 606 nM | apparent Kd [2]: 416 nM

GGAUUACAUGAGGAUCACCCAUGUGAGGAUAUCGAUGUCCCUUGGCGCGUGCGGGACUCGAGAAGGCACUUGGA
apparent Kd [1]: 47.8 nM | apparent Kd [2]: 248 nM
